Calls of active or inactive are those of the source. No cut-off for these calls is given here.
Experiments:
Salmonella typhimurium [1] = assay: Antibacterial activity against Salmonella Typhimurium assessed as LPS neutralisation by LAL assay at 5 uM; assay type: functional, organism-based; details: Salmonella enterica subsp. enterica serovar Typhimurium
Escherichia coli [2] = assay: Antibacterial activity against Escherichia coli 0111:B4 assessed as LPS neutralisation by LAL assay; assay type: functional, organism-based
Summary of the method: (§1)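 LPS was used at 0.04 units: 0.01 ng for E. coli 055:B5, 0.01 ng for E. coli 0111:B4, 0.003 ng for K. pneumoniae, 0.01 ng for P. aeruginosa, 0.03 ng for S. typhimurium and 0.03 ng for S. marcescens. IC50 came from sigmoidal fits of dose-response curves.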

Pseudomonas aeruginosa [3] = assay: Antibacterial activity against Pseudomonas aeruginosa assessed as LPS neutralisation by LAL assay; assay type: functional, organism-based; summary of the method: as §1
Escherichia coli [4] = assay: Antibacterial activity against Escherichia coli 055:B5 assessed as LPS neutralisation by LAL assay; assay type: functional, organism-based; summary of the method: as §1
Klebsiella pneumoniae [5] = assay: Antibacterial activity against Klebsiella pneumoniae assessed as LPS neutralisation by LAL assay; assay type: functional, organism-based; summary of the method: as §1
Serratia marcescens [6] = assay: Antibacterial activity against Serratia marcescens assessed as LPS neutralisation by LAL assay at 5 uM; assay type: functional, organism-based
Serratia marcescens [7] = assay: Antibacterial activity against Serratia marcescens assessed as LPS neutralisation by LAL assay; assay type: functional, organism-based; summary of the method: as §1
Pseudomonas aeruginosa [8] = assay: Antibacterial activity against Pseudomonas aeruginosa assessed as LPS neutralisation at 5 uM by LAL assay; assay type: functional, organism-based
Salmonella typhimurium [9] = assay: Antibacterial activity against Salmonella Typhimurium assessed as LPS neutralisation by LAL assay; assay type: functional, organism-based, Salmonella enterica subsp. enterica serovar Typhimurium; details: Salmonella enterica; summary of the method: as §1
Klebsiella pneumoniae [10] = assay: Antibacterial activity against Klebsiella pneumoniae assessed as LPS neutralisation by LAL assay at 5 uM; assay type: functional, organism-based
Escherichia coli [11] = assay: Antibacterial activity against Escherichia coli 0111:B4 assessed as LPS neutralisation at 5 uM by LAL assay; assay type: functional, organism-based
Mus musculus [12] = assay: Survival of Salmonella LPS-challenged C57/BL6 mouse at 50 mg/kg, ip after 120 hrs relative to control; assay type: functional; details: route intraperitoneal
Summary of the method: (§2)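 Male C57/BL6 mice (n = 4–8/group) received a lethal LPS dose: 500 µg for E. coli 0111:B4, 600 µg for E. coli 055:B5 and 600 µg for Salmonella. LPS was premixed with compound in 2% DMSO v/v for 30 min, then injected i.p. Controls got DMSO alone or compound alone. Survival was followed for up to 120 h, and mean survival time was compared by Student's t-test.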

Mus musculus [13] = assay: Survival of Escherichia coli 055:B5 LPS-challenged C57/BL6 mouse at 5 mg/kg, ip after 120 hrs relative 10 control; assay type: functional, organism-based; parameters: dose 5 mg/kg; summary of the method: as §2
Mus musculus [14] = assay: Survival of Escherichia coli 0111:B4 LPS-challenged C57/BL6 mouse at 50 mg/kg, ip after 120 hrs relative to control; assay type: functional; details: route intraperitoneal; summary of the method: as §2
Mus musculus [15] = assay: Survival of Escherichia coli 055:B5 LPS-challenged C57/BL6 mouse at 50 mg/kg, ip after 120 hrs relative to control; assay type: functional; details: route intraperitoneal; summary of the method: as §2
Escherichia coli [16] = assay: Antibacterial activity against Escherichia coli 055:B5 assessed as LPS neutralisation at 5 uM by LAL assay; assay type: functional, organism-based

Row | SMILES | Activity (Salmonella typhimurium [1]) | IC50 (Escherichia coli [2]) [µM] | IC50 (Pseudomonas aeruginosa [3]) [µM] | IC50 (Escherichia coli [4]) [µM] | IC50 (Klebsiella pneumoniae [5]) [µM] | Activity (Serratia marcescens [6]) | IC50 (Serratia marcescens [7]) [µM] | Activity (Pseudomonas aeruginosa [8]) | IC50 (Salmonella typhimurium [9]) [µM] | Activity (Klebsiella pneumoniae [10]) | Activity (Escherichia coli [11]) | survival at 50 mg/kg (Mus musculus [12]) [%] | Activity (Mus musculus [13]) | survival at 50 mg/kg (Mus musculus [14]) [%] | survival at 50 mg/kg (Mus musculus [15]) [%] | Activity (Escherichia coli [16])
1 | CC(C)(C)c1cc2c(OCc3cn(CCN)nn3)c(c1)Cc1cc(C(C)(C)C)cc(c1OCc1cn(CCN)nn1)Cc1cc(OCc3cnnn3CCN)cc(c1C(C)(C)C)Cc1cc(C(C)(C)C)cc(c1OCc1cn(CCN)nn1)C2 | inactive | 1.5 | 1 | 0.6 | 0.9 | inactive | – | – | – | – | – | – | – | – | – | –
2 | CC(C)CCOc1c2cccc1Cc1cc(CCCOS(=O)(=O)O)cc(c1O)Cc1cccc(c1OCCC(C)C)Cc1cc(CCCOS(=O)(=O)O)cc(c1O)C2 | inactive | 5 | – | 5 | 2.1 | – | 4.2 | inactive | – | – | – | – | – | – | – | –
3 | CC(C)(C)c1cc2c(OCCCCN)c(c1)Cc1cc(C(C)(C)C)cc(c1OCCCCNC(=N)N)Cc1cc(C(C)(C)C)cc(c1OCCCCNC(=N)N)Cc1cc(C(C)(C)C)cc(c1OCCCCNC(=N)N)C2 | – | 0.4 | 0.8 | 0.1 | 0.5 | – | 3.2 | – | 0.6 | – | – | – | – | – | – | –
4 | CC(C)CCOc1c2cccc1Cc1cc(CCCOP(=O)(O)O)cc(c1O)Cc1cccc(c1OCCC(C)C)Cc1cc(CCCOP(=O)(O)O)cc(c1O)C2 | inactive | – | – | > 5 | – | – | – | inactive | – | inactive | inactive | – | – | – | – | –
5 | CCCc1cc2c(OCC(=O)NCCN(C)C)c(c1)Cc1cc(CCC)cc(c1OCC(=O)NCCN(C)C)Cc1cc(CCC)cc(c1OCC(=O)NCCN(C)C)Cc1cc(OCC(=O)NCCN(C)C)cc(c1CCC)C2 | – | 2.7 | – | 0.05 | 0.4 | inactive | – | inactive | 0.8 | – | – | – | – | – | – | –
6 | CN(C)CCNC(=O)COc1c2cccc1Cc1cccc(c1OCC(=O)NCCN(C)C)Cc1cccc(c1OCC(=O)NCCN(C)C)Cc1cccc(c1OCC(=O)NCCN(C)C)C2 [OTX-008] | inactive | > 5 | – | 3.4 | 1.5 | – | > 5 | inactive | – | – | – | – | – | – | – | –
7 | CC(C)(C)c1cc2c(OCc3cn(CCN)nn3)c(c1)Cc1cc(C(C)(C)C)cc(c1OCc1cn(CCN)nn1)Cc1cc(C(C)(C)C)cc(c1OCc1cn(CCN)nn1)Cc1cc(C(C)(C)C)cc(c1OCc1cn(CCN)nn1)C2 | – | 2.2 | 2.6 | 0.05 | 1 | – | > 5 | – | 1.1 | – | – | 100 | inactive | 25 | – | –
8 | C=CCc1cc2c(OCC(=O)NCCN(C)C)c(c1)Cc1cc(CC(=C)C)cc(c1OCC(=O)NCCN(C)C)Cc1cc(CC=C)cc(c1OCC(=O)NCCN(C)C)Cc1cc(CC(=C)C)cc(c1OCC(=O)NCCN(C)C)C2 | – | 4.7 | > 5 | 3.6 | – | – | – | – | > 5 | inactive | – | – | – | – | – | –
9 | CC(C)Cc1cc2c(OCC(=O)NCCN(C)C)c(c1)Cc1cc(CC(C)C)cc(c1OCC(=O)NCCN(C)C)Cc1cc(C(C)C)cc(c1OCC(=O)NCCN(C)C)Cc1cc(CC(C)C)cc(c1OCC(=O)NCCN(C)C)C2 | – | 3.1 | 4.2 | 0.006 | 1 | – | – | – | 0.4 | – | – | 80 | inactive | – | 60 | –
10 | CC(C)CCOc1c2cccc1Cc1cc(CCC(=O)O)cc(c1O)Cc1cccc(c1OCCC(C)C)Cc1cc(CCC(=O)O)cc(c1O)C2 | inactive | > 5 | – | > 5 | – | – | – | inactive | – | inactive | – | – | – | – | – | –
11 | CC(C)(C)c1cc2c(OCCCCNC(=N)N)c(c1)Cc1cc(C(C)(C)C)cc(c1OCCCCNC(=N)N)Cc1cc(C(C)(C)C)cc(c1OCCCCNC(=N)N)Cc1cc(C(C)(C)C)cc(c1OCCCCNC(=N)N)C2 | – | 0.7 | 1.5 | 0.04 | 1 | – | – | – | 0.6 | – | – | 60 | inactive | 100 | 40 | –
12 | CN(C)CCNC(=O)COc1c2cc(C(C)(C)C)cc1Cc1cc(C(C)(C)C)cc(c1OCC(=O)NCCN(C)C)Cc1cc(C(C)(C)C)cc(c1OCC(=O)NCCN(C)C)Cc1cc(C(C)(C)C)cc(c1OCC(=O)NCCN(C)C)C2 | – | 1.4 | > 5 | > 5 | 1.5 | – | 3.4 | – | 0.6 | – | – | – | – | – | – | –
13 | CC(C)(C)c1cc2c(OCC(=O)NCCCn3cncn3)c(c1)Cc1cc(C(C)(C)C)cc(c1OCC(=O)NCCCn1cncn1)Cc1cc(C(C)(C)C)cc(c1OCC(=O)NCCCn1cncn1)Cc1cc(C(C)(C)C)cc(c1OCC(=O)NCCCn1cncn1)C2 | inactive | – | – | – | – | – | – | inactive | – | inactive | inactive | – | – | – | – | inactive
14 | CC(C)(C)c1cc2c(OCCCCN)c(c1)Cc1cc(C(C)(C)C)cc(c1OCCCCN)Cc1cc(C(C)(C)C)cc(c1OCCCCN)Cc1cc(C(C)(C)C)cc(c1OCCCCN)C2 | – | 0.1 | 0.5 | 1.3 | 0.5 | – | 4.5 | – | 0.2 | – | – | – | – | – | – | –
15 | CC(C)(C)c1cc2c(O)c(c1)Cc1cc(C(C)(C)C)cc(c1OCCNC(=N)N)Cc1cc(C(C)(C)C)cc(c1O)Cc1cc(C(C)(C)C)cc(c1OCCN)C2 | – | > 5 | – | 4.1 | – | – | – | inactive | 2.6 | inactive | – | – | – | – | – | –
16 | CC(C)(C)c1cc2c(OCC(=O)NCCN)c(c1)Cc1cc(C(C)(C)C)cc(c1OCC(=O)NCCN)Cc1cc(C(C)(C)C)cc(c1OCC(=O)NCCN)Cc1cc(C(C)(C)C)cc(c1OCC(=O)NCCN)C2 | – | 1.6 | 0.8 | 0.9 | 0.3 | – | 1.5 | – | 0.6 | – | – | – | – | – | – | –
17 | CN(C)CCNC(=O)COc1c2cccc1Cc1cccc(c1O)Cc1cccc(c1OCC(=O)NCCN(C)C)Cc1cccc(c1O)C2 | – | > 5 | – | > 5 | – | – | – | inactive | > 5 | inactive | – | – | – | – | – | –
18 | CCCc1cc2c(OCC(=O)NCCN(C)C)c(c1)Cc1cc(CCC)cc(c1OCC(=O)NCCN(C)C)Cc1cc(CCC)cc(c1OCC(=O)NCCN(C)C)Cc1cc(CCC)cc(c1OCC(=O)NCCN(C)C)C2 | – | > 5 | – | 4.4 | 0.08 | – | – | inactive | 4.1 | – | – | – | – | – | – | –
19 | N=C(N)NCCOc1c2cccc1Cc1cccc(c1O)Cc1cccc(c1OCC(=O)NC(=N)N)Cc1cccc(c1O)C2 | – | 3.9 | – | 4.1 | – | – | – | inactive | > 5 | inactive | – | – | – | – | – | –
20 | CC(C)(C)c1cc2c(O)c(c1)Cc1cc(C(C)(C)C)cc(c1OCCNC(=N)N)Cc1cc(C(C)(C)C)cc(c1O)Cc1cc(C(C)(C)C)cc(c1OCCNC(=N)N)C2 | – | – | – | > 5 | – | – | – | inactive | 4.4 | inactive | – | – | – | – | – | –
21 | CCCc1cc2c(OCC(=O)NCCN(C)C)c(c1)Cc1cc(CC(C)C)cc(c1OCC(=O)NCCN(C)C)Cc1cc(CCC)cc(c1OCC(=O)NCCN(C)C)Cc1cc(CC(C)C)cc(c1OCC(=O)NCCN(C)C)C2 | – | 3.7 | > 5 | 3.8 | 2.1 | – | – | – | 3.1 | – | – | – | – | – | – | –
22 | NCCNC(=O)COc1c2cccc1Cc1cccc(c1O)Cc1cccc(c1OCC(=O)NCCN)Cc1cccc(c1O)C2 | – | – | – | > 5 | – | – | – | inactive | > 5 | inactive | inactive | – | – | – | – | –
23 | CC(C)CCOc1c2cc(CCC(=O)NCCN(C)C)cc1Cc1cc(CCC(=O)NCCN(C)C)cc(c1OCCC(C)C)Cc1cc(CCC(=O)NCCN(C)C)cc(c1OCCC(C)C)Cc1cc(CCC(=O)NCCN(C)C)cc(c1OCCC(C)C)C2 | – | > 5 | – | > 5 | 2.4 | – | – | inactive | 3.2 | – | – | – | – | – | – | –
